ARNT-TACC3 inh: disruptors of ARNT/TACC3 protein interaction, primary screen, biochemical, AlphaScreen, single concentration; Transforming acidic coiled-coil-containing protein 3 (Homo sapiens), Q9Y6A5; AlphaScreen His-ARNT PAS-B/GST-TACC3 binding, luminescence; TACC3 fragment carries E629A point mutation; inhibition, % at 9.99 µM; 0.66% of 390,000 active;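 active = mean inhibition of replicates at least 50% and at least half of replicates each reaching 50%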
CAL PDZ FP-1: CAL PDZ peptide-binding inhibitors, primary screen, biochemical, fluorescence polarization, Cer-tagged CAL PDZ, HTS; Golgi-associated PDZ and coiled-coil motif-containing protein (Homo sapiens), Q9HD26; purified CAL PDZ, TMR-peptide fluorescence polarization, 1 h; inhibition, % at 20 µM; 0.02% of 330,000 active; AID 504414, 2011;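 active = highest replicate inhibition of at least 40%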
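Read-out basis: mP drop reported as inhibition | Assay system: Tagged CAL PDZ protein CerCALP, purified | Benchmarks: Unlabelled peptide for full inhibition, DMSO wells as neutral | Schedule: 1 h incubation at room temperature before polarization reading | Buffer or medium: Sodium phosphate/NaCl buffer pH 7.4 with TCEP, IgG, Thesit | Doses: Single point, 20 µM | Measured by: Fluorescence polarization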
DYRK1A inh: rat Dyrk1A kinase inhibitors, primary screen, biochemical, single point, plate reader | 0.43% of 310,000 active | ADP-Glo luminescence, NFATc1 peptide | inhibition, % at 12.5 µM | Dual specificity tyrosine-phosphorylation-regulated kinase 1A (Rattus norvegicus), Q63470 | AID 504441, 2011; in the data active = inhibition above about 50%
CAL PDZ FP-2: untagged CAL PDZ binding inhibitors, primary screen, biochemical, fluorescence polarization, HTS; Golgi-associated PDZ and coiled-coil motif-containing protein (Homo sapiens), Q9HD26; purified CAL PDZ, TMR-peptide fluorescence polarization, 1 h; inhibition, % at 24.9 µM; 0.92% of 300,000 active;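 active = mean inhibition of at least 30% with at least half of replicates also reaching 30%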
Large screens that a line does not name were inactive. In the library only some 1.4% were active in any assay of this set; here they are far more common.

Cc1noc(C)c1S(=O)(=O)Nc1ccc2c(c1)C(=O)N([C@H](C)CO)C[C@@H](C)[C@@H](CN(C)S(=O)(=O)c1cccs1)OCCCC[C@@H](C)O2	none (no result: CAL PDZ FP-1, DYRK1A inh, CAL PDZ FP-2)
CC(C)NC(=O)N(C)C[C@H]1Oc2cc(C#CC(C)(C)O)ccc2S(=O)(=O)N([C@H](C)CO)C[C@@H]1C	none (no result: CAL PDZ FP-1, DYRK1A inh, CAL PDZ FP-2)
O=C(Oc1cccc2cccnc12)c1ccco1	ARNT-TACC3 inh 54 (no result: CAL PDZ FP-1)
O=C(COC(=O)c1ccccn1)Nc1ncc(C(F)(F)F)cc1Cl	none (no result: CAL PDZ FP-1)
O=C1CCn2c1c(O)c1ccccc1c2=O	ARNT-TACC3 inh 51.7
COC(Cc1n[nH]c(=S)n1-c1ccc(Cl)cc1)OC	ARNT-TACC3 inh 51
O=C(NCc1cccs1)c1cc(-c2ccccc2)on1	none
CCOC(=O)C1=C(CC)OC(N)=C(C#N)C1c1ccc(OC)c(OC)c1OC (configuration not stated)	ARNT-TACC3 inh 15 (no result: CAL PDZ FP-2)
C[C@@H]1CN([C@H](C)CO)S(=O)(=O)c2ccc(C#CC3CC3)cc2O[C@H]1CN(C)C	none (no result: CAL PDZ FP-1, DYRK1A inh, CAL PDZ FP-2)
C/C(=N\Nc1cccc2cccnc12)c1ccccn1	none
O=C(O)c1cc(O)c2c(c1)[C@@H]([C@H]1c3cc(C(=O)O)cc(O)c3C(=O)c3c(O[C@@H]4O[C@H](CO)[C@@H](O)[C@H](O)[C@H]4O)cccc31)c1cccc(OC3O[C@H](CO)[C@@H](O)[C@H](O)[C@H]3O)c1C2=O (some centres not stated)	CAL PDZ FP-2 37
C=CC[C@]1(C(=O)N2CCOCC2)COC(c2ccc(OCCCO)cc2)=N1	none (no result: CAL PDZ FP-1, DYRK1A inh, CAL PDZ FP-2)
COc1ccc(NC(=O)Nc2ccc3c(c2)C(=O)N([C@H](C)CO)C[C@H](C)[C@H](CN(C)C(=O)Nc2cccc4ccccc24)O3)cc1	none (no result: CAL PDZ FP-1, DYRK1A inh, CAL PDZ FP-2)
CN1C[C@H](O)COC[C@@H]2O[C@H](CC(=O)NC3CCC3)CC[C@H]21	none (no result: CAL PDZ FP-1, DYRK1A inh, CAL PDZ FP-2)
O=C(NCC[C@@H]1CC[C@@H](NC(=O)C2CCC2)[C@@H](CO)O1)c1cnccn1	none (no result: CAL PDZ FP-1, DYRK1A inh, CAL PDZ FP-2)
CN(Cc1cccc(F)c1)C(=O)C1CC(=O)N(c2ccc3c(c2)OCCO3)C1 (configuration not stated)	CAL PDZ FP-2 40
COc1ccc(-c2csc(NC(=O)c3ccccc3NS(=O)(=O)c3ccc(F)c(F)c3)n2)cc1	DYRK1A inh 56.6, CAL PDZ FP-2 42.4
COc1ccccc1N(CC(=O)N1CCN(c2ccccc2)CC1)S(=O)(=O)c1ccc(C)cc1	CAL PDZ FP-2 66
COc1ccccc1NC(=O)Cn1cnc2c(cnn2-c2ccccc2)c1=O	CAL PDZ FP-2 57
CN(C)c1ccc(Nc2nc(N)c3ccccc3n2)cc1	ARNT-TACC3 inh 49.5
Cc1ccsc1CN1CCC(C(=O)NCc2ccccc2Cl)CC1	CAL PDZ FP-2 59.3
C[C@H]1CN([C@@H](C)CO)S(=O)(=O)c2ccc(-c3cccc(C#N)c3)cc2O[C@@H]1CN(C)C(=O)C1CC1	none (no result: CAL PDZ FP-1, DYRK1A inh, CAL PDZ FP-2)
O=C(COc1ccc(Br)cc1F)Nc1nnc(C2CC2)s1	none (no result: DYRK1A inh)
COc1ccc(NS(=O)(=O)c2cc(NC(=O)Cc3n[nH]c(=O)c4ccccc34)ccc2OC)cc1	CAL PDZ FP-2 51
O=C(Nc1cc(F)ccc1F)N[C@H]1CC[C@H](CCn2cc(C3CC3)nn2)O[C@@H]1CO	none (no result: CAL PDZ FP-1, DYRK1A inh, CAL PDZ FP-2)
Cc1noc(C)c1S(=O)(=O)Nc1cccc2c1O[C@@H](CN(C)Cc1ccc(C(=O)O)cc1)[C@@H](C)CN([C@H](C)CO)C2=O	none (no result: CAL PDZ FP-1, DYRK1A inh, CAL PDZ FP-2)
CC(=O)N[C@@H]1CC[C@@H](CCNC(=O)C2CC2)O[C@@H]1CO	none (no result: CAL PDZ FP-1, DYRK1A inh, CAL PDZ FP-2)
Cn1cnc(S(=O)(=O)N[C@H]2C=C[C@H](CC(=O)NCC3CCCCC3)O[C@H]2CO)c1	none (no result: CAL PDZ FP-1, DYRK1A inh, CAL PDZ FP-2)
C#CCOCCOCCOCCNc1nc(N2CCN(C(=O)[C@H](CCCCN)n3cc(CN)nn3)CC2)nc(N2CCN(C(=O)[C@H](CCCCN)n3cc([C@@H](N)CC(N)=O)nn3)CC2)n1	none
COc1ccccc1-c1ccc(SCc2ccc(C)cc2)nn1	none (no result: ARNT-TACC3 inh)
COc1ccc(CC2=C(O)c3ccccc3C(=O)C2=O)cc1	none
O=C1C(=O)c2ccccc2C(O)=C1CCCCl	ARNT-TACC3 inh 36.9 (no result: CAL PDZ FP-2)
Cc1ccccc1NC(=S)N(Cc1ccco1)C(C)c1cccs1 (configuration not stated)	CAL PDZ FP-2 47.2
O=C(C1CC(=O)N(c2ccc3c(c2)OCCO3)C1)N1CCN(c2ccccc2)CC1 (configuration not stated)	CAL PDZ FP-2 47
O=C(O)CCCN1C(=O)/C(=C\c2ccco2)SC1=S	none
Cc1noc(C)c1NC(=O)Nc1ccc2c(c1)C(=O)N([C@H](C)CO)C[C@H](C)[C@H](CN(C)C(=O)Nc1c(C)noc1C)O2	none (no result: CAL PDZ FP-1, DYRK1A inh, CAL PDZ FP-2)
